Experimental data as given in ChEMBL document CHEMBL1125607, “Novel gonadotropin-releasing hormone antagonists: peptides incorporating modified N omega-cyanoguanidino moieties” (J Med Chem, 1991).
Values after ≈ are worked out from the molar mass of the structure shown. Active and inactive are the calls of the source. No cut-off for these calls is given here. Where a SMILES comes first, the peptide text is derived from it. [ ]: non-standard residue; d: D form. The star is where a group is joined. Triazol3yl(1,2,4-5-NH2) = Nc1nc(*)n[nH]1; dPhe(4-Cl) = N[C@H](Cc1ccc(Cl)cc1)C(=O)O; d2Nal = N[C@H](Cc1ccc2ccccc2c1)C(=O)O; Lys(iPr) = CC(C)NCCCC[C@H](N)C(=O)O; d3Pal = N[C@H](Cc1cccnc1)C(=O)O; Nicotinoyl = O=C(c1cccnc1)*

Tests used:
[1] = molecular target: T1, Gonadotropin-releasing hormone receptor (Rattus norvegicus, UniProt P30969); assay: In vitro binding affinity of Gonadotropin-releasing hormone antagonist was measured in rat pituitary cell membranes; set-up: species or system Pituitary gland cell, Membrane
T1 sequence (P30969 whole entry): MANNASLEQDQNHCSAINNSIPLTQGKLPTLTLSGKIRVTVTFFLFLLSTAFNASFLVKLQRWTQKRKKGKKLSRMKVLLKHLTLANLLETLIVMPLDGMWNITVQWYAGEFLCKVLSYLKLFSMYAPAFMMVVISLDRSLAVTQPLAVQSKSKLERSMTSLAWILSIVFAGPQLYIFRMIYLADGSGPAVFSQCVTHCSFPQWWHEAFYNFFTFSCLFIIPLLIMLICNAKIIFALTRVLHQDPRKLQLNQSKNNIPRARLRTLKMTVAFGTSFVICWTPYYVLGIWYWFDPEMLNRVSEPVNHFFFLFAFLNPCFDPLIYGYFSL
How it was run: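 Displacement binding on pituitary cell membranes with [DAla6,NMe-Leu7,Pro9-NHEt]GnRH as standard; analogue KD values calculated from potencies relative to that standard derived from displacement data.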

[2] = tested on: Rattus norvegicus; assay: Potency (0.5 mg/rat) using anti-ovulatory assay, expressed as rat ovulating/total number of treated rats measured after sc administration; 6/6; assay type: functional, organism-based
[3] = tested on: Rattus norvegicus; assay: Potency (1 mg/rat) using anti-ovulatory assay, expressed as rat ovulating/total number of treated rats measured after sc administration; 2/8; assay type: functional, organism-based
[4] = molecular target: Gonadotropin-releasing hormone receptor (Rattus norvegicus) (UniProt P30969); assay: Antagonist potency at GnRH receptor relative to a standard ([Ac-delta3Pro, DFpa2, DTrp3,6]GnRH).
[5] = tested on: Rattus norvegicus; assay: Potency (2.5 mg/rat) using anti-ovulatory assay, expressed as rat ovulating/total number of treated rats measured after sc administration; 2/8; assay type: functional, organism-based
[6] = tested on: Rattus norvegicus; assay: Potency (1 mg/rat) using anti-ovulatory assay, expressed as rat ovulating/total number of treated rats measured after sc administration; 5/5; assay type: functional, organism-based
[7] = tested on: Rattus norvegicus; assay: Potency (2 mg/rat) using anti-ovulatory assay, expressed as rat ovulating/total number of treated rats measured after sc administration; 1/10; assay type: functional, organism-based
[8] = organism: Rattus norvegicus; assay: In vitro histamine release by rat mast cells.; details: read-out: ED50 (the source's name)
[9] = tested on: Rattus norvegicus; assay: Potency (5 mg/rat) using anti-ovulatory assay, expressed as rat ovulating/total number of treated rats measured after sc administration; 14/20; assay type: functional, organism-based
[10] = tested on: Rattus norvegicus; assay: Potency (2 mg/rat) using anti-ovulatory assay, expressed as rat ovulating/total number of treated rats measured after sc administration; 2/10; assay type: functional, organism-based

Kd [1] [pM]	EC50 [8] [µg/mL]	SMILES	further results
320		CC(C)C[C@H](NC(=O)[C@@H](CCCC/N=C(/NC#N)NC(C)C)NC(=O)[C@H](CCCC/N=C(/NC#N)NC(C)C)NC(=O)[C@H](CO)NC(=O)[C@H](Cc1c[nH]c2ccccc12)NC(=O)[C@H](Cc1c[nH]cn1)NC(=O)[C@@H]1CCC(=O)N1)C(=O)N[C@@H](CCCCNC(C)C)C(=O)N1CCC[C@H]1C(=O)N[C@H](C)C(N)=O	Activity [2]: inactive; Activity [3]: Active; Relative potency [4]: 0.3
	19 (≈ 14.5 µM)	CC(C)C[C@H](NC(=O)[C@@H](CCCN=C(N)N)NC(=O)[C@H](Cc1ccc(O)cc1)NC(=O)[C@H](CO)NC(=O)[C@@H](Cc1cccnc1)NC(=O)[C@H](Cc1c[nH]cn1)NC(=O)[C@@H]1CCC(=O)N1)C(=O)N[C@@H](CCCCNc1n[nH]c(N)n1)C(=O)N1CCC[C@H]1C(=O)N[C@H](C)C(N)=O	
	50 (≈ 34 µM)	CCCC/N=C(\NC#N)NCCCC[C@@H](NC(=O)[C@H](Cc1c[nH]cn1)NC(=O)[C@@H]1CCC(=O)N1)C(=O)N[C@@H](CO)C(=O)N[C@@H](Cc1ccc(O)cc1)C(=O)N[C@H](CCCCN/C(=N/CCCC)NC#N)C(=O)N[C@@H](CC(C)C)C(=O)N[C@@H](CCCCNC(C)C)C(=O)N1CCC[C@H]1C(=O)N[C@H](C)C(N)=O	
270		CC(C)C[C@H](NC(=O)[C@@H](CCCNC(=N)N)NC(=O)[C@H](Cc1ccc(O)cc1)NC(=O)[C@H](CO)NC(=O)[C@@H](CCCCNc1nnc(N)[nH]1)NC(=O)[C@H](Cc1cnc[nH]1)NC(=O)[C@@H]1CCC(=O)N1)C(=O)N[C@@H](CCCCNC(C)C)C(=O)N1CCC[C@H]1C(=O)N[C@H](C)C(N)=O	
210	158 (≈ 114 µM)	CC(C)C[C@H](NC(=O)[C@@H](CCCNc1n[nH]c(N)n1)NC(=O)[C@H](CCCNc1n[nH]c(N)n1)NC(=O)[C@H](CO)NC(=O)[C@H](Cc1c[nH]c2ccccc12)NC(=O)[C@H](Cc1c[nH]cn1)NC(=O)[C@@H]1CCC(=O)N1)C(=O)N[C@@H](CCCCNC(C)C)C(=O)N1CCC[C@H]1C(=O)N[C@H](C)C(N)=O	Activity [7]: Active; Relative potency [4]: 0.2
450		CCCC/N=C(\NC#N)NCCCC[C@H](NC(=O)[C@H](CC(C)C)NC(=O)[C@@H](CCCCNC(=O)c1cccnc1)NC(=O)[C@H](CCCCNC(=O)c1cccnc1)NC(=O)[C@H](CO)NC(=O)[C@H](Cc1c[nH]c2ccccc12)NC(=O)[C@H](Cc1c[nH]cn1)NC(=O)[C@@H]1CCC(=O)N1)C(=O)N1CCC[C@H]1C(=O)N[C@H](C)C(N)=O	Activity [9]: Weak activity; Relative potency [4]: 0.3
270		CC(C)C[C@H](NC(=O)[C@@H](CCCCNC(=NC#N)NCc1ccccn1)NC(=O)[C@H](CCCCNC(=NC#N)NCc1ccccn1)NC(=O)[C@H](CO)NC(=O)[C@H](Cc1c[nH]c2ccccc12)NC(=O)[C@H](Cc1cnc[nH]1)NC(=O)[C@@H]1CCC(=O)N1)C(=O)N[C@@H](CCCCNC(C)C)C(=O)N1CCC[C@H]1C(=O)N[C@H](C)C(N)=O	

Second part, the molecule before the results:

SMILES	Kd [1] [pM]	EC50 [8] [µg/mL]	further results
CC(=O)N[C@H](Cc1ccc2ccccc2c1)C(=O)N[C@H](Cc1ccc(Cl)cc1)C(=O)N[C@H](Cc1cccnc1)C(=O)N[C@@H](CO)C(=O)N[C@@H](CCCCNc1n[nH]c(N)n1)C(=O)N[C@H](CCCCNc1n[nH]c(N)n1)C(=O)N[C@@H](CC(C)C)C(=O)N[C@@H](CCCCNC(C)C)C(=O)N1CCC[C@H]1C(=O)N[C@H](C)C(N)=O (Ac-[d2Nal][dPhe(4-Cl)][d3Pal]SK(Triazol3yl(1,2,4-5-NH2))[dK](Triazol3yl(1,2,4-5-NH2))L[Lys(iPr)]P[dA]-NH2)	480		
CCCCCC/N=C(\NC#N)NCCCC[C@H](NC(=O)[C@H](CO)NC(=O)[C@H](Cc1c[nH]c2ccccc12)NC(=O)[C@H](Cc1c[nH]cn1)NC(=O)[C@@H]1CCC(=O)N1)C(=O)N[C@H](CCCCN/C(=N/CCCCCC)NC#N)C(=O)N[C@@H](CC(C)C)C(=O)N[C@@H](CCCCNC(C)C)C(=O)N1CCC[C@H]1C(=O)N[C@H](C)C(N)=O	3300		Relative potency [4]: 0.14; Activity [5]: Weak activity; Activity [6]: inactive
CC(C)C[C@H](NC(=O)[C@@H](Cc1cccnc1)NC(=O)[C@H](Cc1ccc(O)cc1)NC(=O)[C@H](CO)NC(=O)[C@@H](Cc1cccnc1)NC(=O)[C@H](Cc1cnc[nH]1)NC(=O)[C@@H]1CCC(=O)N1)C(=O)N[C@@H](CCCCNC(C)C)C(=O)N1CCC[C@H]1C(=O)N[C@H](C)C(N)=O	80		
CC(C)C[C@H](NC(=O)[C@@H](CCCCNc1n[nH]c(N)n1)NC(=O)[C@H](CCCCNc1n[nH]c(N)n1)NC(=O)[C@H](CO)NC(=O)[C@H](Cc1c[nH]c2ccccc12)NC(=O)[C@H](Cc1c[nH]cn1)NC(=O)[C@@H]1CCC(=O)N1)C(=O)N[C@@H](CCCCNC(C)C)C(=O)N1CCC[C@H]1C(=O)N[C@H](C)C(N)=O			Activity [7]: Active; Relative potency [4]: 0.23
CC(C)C[C@H](NC(=O)[C@@H](CCCCNC(=NC#N)NC1CCCCC1)NC(=O)[C@H](CCCCNC(=NC#N)NC1CCCCC1)NC(=O)[C@H](CO)NC(=O)[C@H](Cc1c[nH]c2ccccc12)NC(=O)[C@H](Cc1cnc[nH]1)NC(=O)[C@@H]1CCC(=O)N1)C(=O)N[C@@H](CCCCNC(C)C)C(=O)N1CCC[C@H]1C(=O)N[C@H](C)C(N)=O	1200		
CCCCNC(=NC#N)NCCCC[C@@H](NC(=O)[C@H](Cc1ccc(O)cc1)NC(=O)[C@H](CO)NC(=O)[C@@H](Cc1cccnc1)NC(=O)[C@H](Cc1cnc[nH]1)NC(=O)[C@@H]1CCC(=O)N1)C(=O)N[C@@H](CC(C)C)C(=O)N[C@@H](CCCNC(=N)N)C(=O)N1CCC[C@H]1C(=O)N[C@H](C)C(N)=O	1700		
CC(=O)N[C@H](Cc1ccc2ccccc2c1)C(=O)N[C@H](Cc1ccc(Cl)cc1)C(=O)N[C@H](Cc1cccnc1)C(=O)N[C@@H](CO)C(=O)N[C@@H](CCCCNC(=O)c1cccnc1)C(=O)N[C@H](CCCCNC(=O)c1cccnc1)C(=O)N[C@@H](CC(C)C)C(=O)N[C@@H](CCCCNC(C)C)C(=O)N1CCC[C@H]1C(=O)N[C@H](C)C(N)=O (Ac-[d2Nal][dPhe(4-Cl)][d3Pal]SK(Nicotinoyl)[dK](Nicotinoyl)L[Lys(iPr)]P[dA]-NH2)		> 300	
CC(=O)N[C@H](Cc1ccc2ccccc2c1)C(=O)N[C@H](Cc1ccc(F)cc1)C(=O)N[C@H](Cc1c[nH]c2ccccc12)C(=O)N[C@@H](CO)C(=O)N[C@@H](Cc1ccc(O)cc1)C(=O)N[C@H](CCCN=C(N)N)C(=O)N[C@@H](CC(C)C)C(=O)N[C@@H](CCCN=C(N)N)C(=O)N1CCC[C@H]1C(=O)NCC(N)=O (HELM PEPTIDE1{[ac].[O=C([C@@H](Cc1ccc2ccccc2c1)N[*:1])[*:2]].[O=C([C@@H](Cc1ccc(F)cc1)N[*:1])[*:2]].[dW].S.Y.[dR].L.R.P.G.[am]}$$$$V2.0)		0.17 (≈ 0.118 µM)	
CC(C)C[C@H](NC(=O)[C@@H](CCCCNc1n[nH]c(N)n1)NC(=O)[C@H](Cc1ccc(O)cc1)NC(=O)[C@H](CO)NC(=O)[C@@H](CCCCNc1n[nH]c(N)n1)NC(=O)[C@H](Cc1c[nH]cn1)NC(=O)[C@@H]1CCC(=O)N1)C(=O)N[C@@H](CCCCNC(C)C)C(=O)N1CCC[C@H]1C(=O)N[C@H](C)C(N)=O		> 150	
C/N=C(\NC#N)NCCCC[C@@H](NC(=O)[C@H](CCCCN/C(=N\C)NC#N)NC(=O)[C@H](CO)NC(=O)[C@H](Cc1c[nH]c2ccccc12)NC(=O)[C@H](Cc1c[nH]cn1)NC(=O)[C@@H]1CCC(=O)N1)C(=O)N[C@@H](CC(C)C)C(=O)N[C@@H](CCCCNC(C)C)C(=O)N1CCC[C@H]1C(=O)N[C@H](C)C(N)=O	240		Activity [10]: Active
